Bioassay records as filed in PubChem BioAssay.
PRMT1 inh = PRMT1 methyltransferase inhibitors, primary screen, biochemical, fluorescence polarization. 370,000 compounds, 1.3% hits. AID 652257, 2013. recombinant PRMT1, activity-based probe fluorescence polarization. Protein arginine N-methyltransferase 1 (Homo sapiens), Q99873. inhibition, % at 2.79 µM;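 active = inhibition above about 21% made by adding two undisclosed values, limit read from the data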
ABHD4 inh = ABHD4 inhibitors, primary screen, biochemical, fluorescence polarization, mouse; (Lyso)-N-acylphosphatidylethanolamine lipase (Mus musculus), Q8VD66; purified mABHD4, FP-Rh probe fluorescence polarization; inhibition, % at 8.92 µM; 370,000 compounds, 0.54% hits; AID 720543, 2013;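 active = inhibition exceeding the mean over every tested compound plus 3 SD, cut at about 30% in these data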;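 note: 0% = plate median of compound wells and 100% = S159A mutant with DMSO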
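assay system = mABHD4 protein | compound dosing = single nominal dose of 8.92 µM, 0.89% DMSO final | read-out basis = percent inhibition of probe binding, normalized to plate controls | schedule = Enzyme–compound pre-incubation 45 min, then probe 60 min, both 25 °C | detection = fluorescence polarization, excitation 525 nm, emission 598 nm, BODIPY TMR filters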
rCAG binder-1 = binders of r(CAG) RNA repeats, primary screen, biochemical, fluorescence | r(CAG) RNA repeat, TO-PRO-1 dye displacement fluorescence | inhibition, % at 3 µM | 370,000 compounds, 1.3% hits;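 active = inhibition above the plate cutoff, the mean of all test compounds on that plate plus 3 SD, cut at about 35% in these data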;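 note: 0% = DMSO alone and 100% = 100 µM mitoxantrone as full dye displacement; higher means more dye released from RNA so lower well fluorescence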
SIAE inh = human SIAE inhibitors, primary screen, biochemical, fluorescence polarization, FP-Rh probe, 1536-well HTS; SIAE FP-Rh probe binding; inhibition, % at 9.66 µM; 370,000 compounds, 0.69% hits; AID 1053197, 2014;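 active = inhibition above a cutoff: mean of compounds within the control limits plus 3 SD of those, cut at about 17% in these data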;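 note: 0% = plate median of compound wells and 100% = probe without SIAE protein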
Target sequence (Q9HAT2 whole entry, looked up): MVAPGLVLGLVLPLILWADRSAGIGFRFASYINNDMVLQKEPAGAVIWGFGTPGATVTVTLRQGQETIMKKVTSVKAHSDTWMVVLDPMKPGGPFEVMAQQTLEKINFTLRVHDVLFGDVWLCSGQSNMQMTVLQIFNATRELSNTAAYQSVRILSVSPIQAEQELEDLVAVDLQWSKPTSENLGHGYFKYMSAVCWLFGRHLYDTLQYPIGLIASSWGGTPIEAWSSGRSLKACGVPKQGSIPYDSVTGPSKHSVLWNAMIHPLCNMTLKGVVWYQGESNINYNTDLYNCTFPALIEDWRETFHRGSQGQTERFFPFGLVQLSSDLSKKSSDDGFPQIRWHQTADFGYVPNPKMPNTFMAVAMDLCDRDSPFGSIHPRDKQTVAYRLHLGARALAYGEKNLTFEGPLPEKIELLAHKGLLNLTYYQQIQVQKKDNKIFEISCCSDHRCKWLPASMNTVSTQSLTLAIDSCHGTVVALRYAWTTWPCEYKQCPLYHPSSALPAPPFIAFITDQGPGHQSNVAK
TCR-CD3 inh = inhibitors of human TCR-CD3 interaction, primary screen, biochemical, fluorescence, TAMRA-labeled TCR probe; AID 651800, 2012; T-cell receptor (TCR); inhibition, % at 9.4 µM; 360,000 compounds, 0.37% hits; in the data active = inhibition above about 19%;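 note: recombinant mutant TCR 2C K166C tagged with TAMRA read by polarization; 0% = receptor in buffer alone and 100% = receptor with positive control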
rCAG bind conf = small molecules binding CAG repeat RNA – biochemical, fluorescence, confirmation | shares compounds with rCAG binder-1 | r(CAG) RNA repeat, TO-PRO-1 dye displacement fluorescence | inhibition, % at 3 µM | 4,300 compounds, 70% hits;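 active = inhibition above a per-plate cutoff, the mean inhibition of sample wells plus 3 SD, cut at about 35% in these data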;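 note: loss of TO-PRO-1 fluorescence as compound displaces dye from 1x1 AA loop RNA; 0% = DMSO only wells and 100% = 100 µM mitoxantrone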
DNA CAG counter = displacement of TO-PRO-1 from CAG DNA duplex, counter-screen for rCAG RNA repeat binder project, biochemical, fluorescence, TO-PRO-1 dye, d(CAG) DNA oligo; 4,300 compounds, 94% hits; shares compounds with rCAG binder-1; d(CAG) DNA oligo TO-PRO-1 dye displacement; inhibition, % at 3 µM; AID 652068, 2013;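 active = inhibition above its plate's cutoff, the mean test-well inhibition plus 3 SD, cut at about 4.8% in these data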;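 note: 0% = DNA dye mix with DMSO and 100% = 100 µM mitoxantrone; hits displace the dye from DNA and so lower well fluorescence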
DNA CAG DR = inhibitors of DNA CAG/GTC TO-PRO-1 complex, dose response, counter-screen for rCAG RNA repeat binder project, biochemical, fluorescence, TO-PRO-1 dye; shares compounds with rCAG binder-1; DNA CAG/GTC duplex TO-PRO-1 dye displacement fluorescence; IC50, µM; 250 compounds, 20% hits; in the data active = IC50 below about 10 µM
dCAG DNA bind = TO-PRO-1 dye complex inhibitors on d(CAG) DNA, dose response, counter-screen, biochemical, fluorescence, late stage | shares compounds with rCAG binder-1 | AID 720649, 2013 | d(CAG) DNA duplex TO-PRO-1 dye displacement | IC50, µM | 30 compounds, 80% hits
rCAG binder-2 = molecules binding r(CAG) RNA repeats, late stage dose response, late-stage follow-up, biochemical, fluorescence, dose response, powder samples | shares compounds with rCAG binder-1 | r(CAG) RNA TO-PRO-1 dye displacement | IC50, µM | 30 compounds, 100% hits | AID 720651, 2013
Active calls of the source: *; i = inactive; nt = not tested or not shown. Most compounds without a hit are left out; they make up all but 3.3% or so of the library. Unless noted, the rule behind the calls is not given here.

SMILES	PRMT1 inh	ABHD4 inh	rCAG binder-1	SIAE inh	TCR-CD3 inh	rCAG bind conf	DNA CAG counter	others
NNC(=O)c1cccc(S(=O)(=O)Nc2cc(Cl)ccc2Cl)c1	-0.9	7.5	64.2*	2.1	7.7	12.5	3.4
O=S1(=O)CC(N2CCN(c3ncccn3)CC2)CN1Cc1ccc(F)cc1 (stereo unspecified)	-4.0	5.9	2.3	4.1	4.6	nt	nt
Cc1[nH]c2ccccc2c1/C=N/Nc1ccc([N+](=O)[O-])cc1S(=O)(=O)Nc1ccc(Cl)cc1	2.3	-0.6	10.1	1.4	-2.6	nt	nt
COc1cc(C(=O)Nc2c(C(=O)O)[nH]c3ccc(Br)cc23)cc(OC)c1OC	0.6	4.0	83.8*	1.5	2.6	78.2*	40.3*
O=C([C@@H]1C[C@H]1c1ccccc1)N1CC[C@H]2[C@H](CCCN2Cc2ccccc2)C1	2.4	3.9	0.4	-1.4	nt	nt	nt
Cc1cc(C(F)(F)F)n(-c2nc(C(=O)NNS(=O)(=O)c3ccccc3[N+](=O)[O-])cs2)n1	-1.6	10.1	45.0*	1.9	3.5	27.0	8.6*
CCn1c2ccccc2c2c3ncc4cccn4c3ccc21	7.4	9.2	39.3*	-28.1	1.1	55.5*	25.1*
CC[C@@H]1/C(=C/c2ccccc2)N2C(=O)C[C@@H](c3ccccc3)N=C2N1Cc1ccc(OC)cc1OC	0.7	0.5	nt	-0.9	nt	nt	nt
CCN1C(=O)/C(=C\c2ccncc2)SC1=Nc1ccc(C)c(C)c1	-0.2	-0.6	-6.5	-2.2	2.7	nt	nt
CCCCCN1CCCCC(NC(=O)c2ccc(F)c(F)c2)C1=O (stereo unspecified)	3.1	2.5	-2.2	1.2	nt	nt	nt
COC[C@H]1CCCN1c1cccc2c1S(=O)(=O)N(C1CC1)CCCO2	3.0	6.9	1.6	0.7	nt	nt	nt
CCCOc1ccc(-c2csc3ncn(Cc4ccc(C(=O)O)cc4)c(=O)c23)cc1	-0.8	-56.0	51.3*	-3.7	-2.1	39.6*	11.1*
CCc1nnc(NS(=O)(=O)c2ccc(NC(=O)/C=C/c3ccc(F)cc3)cc2)s1	-0.3	-39.6	72.9*	-18.9	7.2	49.6*	20.3*
COc1ccc(C(=O)c2[nH]c(N)c(C(=O)NCCc3c[nH]c4ccccc34)c2-c2ccccc2Br)cc1	2.9	10.0	11.6	-0.2	-1.0	nt	nt
COc1cc(/C=C2\C(=N)N3N=C(S(C)(=O)=O)SC3=NC2=O)cc(OC)c1OCCOc1ccc(C)cc1	3.5	4.9	57.1*	-18.5	3.1	88.2*	57.5*
COc1ccc(C=Nn2c(-c3n[nH]c4c3CCC4)n[nH]c2=S)cc1OCc1ccccc1	20.2	1.5	48.7*	4.6	nt	45.1*	17.4*
COc1ccc(C(=O)OCCCN(C)C2CN(Cc3cn(Cc4ccccc4Cl)nn3)S(=O)(=O)C2)cc1OC (stereo unspecified)	1.2	-0.3	2.3	2.8	nt	nt	nt
COc1ccc(C=Nn2c(-c3ccccc3F)n[nH]c2=S)cc1OCc1ccccc1	20.4	-17.8	49.6*	-0.1	nt	41.6*	10.1*
CC(=O)Nc1ccc(NC(=O)CSC2=NCCS2)cc1	7.5	5.5	9.6	0.3	3.9	nt	nt
COc1ccc(/C=N/NC(=O)c2ccccc2O)cc1Cn1cc([N+](=O)[O-])cn1	4.0	2.6	3.5	-2.8	2.1	nt	nt
Cc1ccc(C2c3[nH]c4ccccc4c3C[C@H]3C(=O)N(c4ccccc4C(=O)N4CCC[C@H]4C(=O)O)C(=O)N23)cc1 (stereo partly specified)	-5.5	-0.9	38.7*	-12.0	3.5	57.3*	18.1*
N#C/C(=C\c1ccccc1OCc1ccc(C(=O)O)cc1)c1ccccc1	3.8	-1.8	34.9*	-8.9	8.2	29.8	5.3*
O=C1CC(=O)N(C2CCCCC2)C(=O)N1c1ccccc1S(=O)(=O)Oc1ccccc1	-3.3	-12.4	58.8*	-12.3	-4.9	26.0	8.0*
C#CCOCCOCCOCCNc1nc(N2CCN(C(=O)[C@H](CCCCN)n3cc([C@@H](N)C(C)CC)nn3)CC2)nc(N2CCN(C(=O)[C@H](CCCCN)n3cc([C@@H](N)C(C)CC)nn3)CC2)n1 (stereo partly specified)	11.3	-2.4	nt	-1.4	nt	nt	nt
COc1cc(S(=O)(=O)NCCN2CCOCC2)ccc1-n1cnnn1	-1.1	10.8	-0.7	-0.8	-6.9	nt	nt
SMILES	PRMT1 inh	ABHD4 inh	rCAG binder-1	SIAE inh	TCR-CD3 inh	rCAG bind conf	DNA CAG counter	others
COc1ccc(C2c3[nH]c4ccccc4c3C[C@H]3C(=O)N(c4ccccc4C(=O)N4CCC[C@@H]4C(=O)O)C(=O)N23)cc1 (stereo partly specified)	5.1	1.9	31.6	3.2	-16.9	nt	nt
CCc1nnc(NS(=O)(=O)c2ccc(NC(=S)NC(=O)c3ccc(F)cc3)cc2)s1	0.7	0.6	63.7*	-0.2	-4.9	52.0*	19.0*
O=C(Cc1csc(NC(=O)Nc2cccc(Cl)c2)n1)NC1CCCC1	-3.3	-9.7	43.9*	-3.8	-2.1	17.7	14.3*
Nc1[nH]c2cc([N+](=O)[O-])ccc2c1-c1ccccn1	-2.4	-3.3	41.0*	4.0	-21.0	18.4	19.3*
CC(C)(C)OC(=O)N1CCC(Cc2cc(-c3ccccc3)no2)(C(=O)O)CC1	-0.7	-3.3	13.0	3.7	2.8	nt	nt
O=C(O)COc1ccc(/C=C2/SC(=S)N(Cc3ccccc3)C2=O)cc1	10.1	-34.8	75.8*	-9.4	2.9	84.8*	51.6*
CC1CCCN(S(=O)(=O)c2ccc(C(=O)Nc3nnc(-c4ccco4)o3)cc2)C1 (stereo unspecified)	-2.2	-4.5	41.1*	9.8	-3.5	37.9*	13.2*
